Source: PMC10840928 (Chemistry (Weinheim an der Bergstrasse, Germany), 2023)

What was measured:
[1] = Job's plot analysis of Cu; assay type: physicochemical; settings: PBS pH 7.4, total 30 μM
Summary of the method: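 Test compound and Cu(II) mixed in PBS pH 7.4, Cu from 0 to 100 mol %, combined concentration fixed at 30 μM. Equilibrated at least 5 min at room temperature. UV-vis spectra recorded, and stoichiometry read from the break point of the plot versus Cu mole fraction.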

[2] = target: Aβ42 oligomers and fibrils (Homo sapiens, UniProt P05067); assay: Fluorescence turn-on with Aβ42 fibrils and oligomers; assay type: binding; settings: 5 μM compound, 25 μM Aβ42 species, PBS; for fluorescence turn-on effect with Aβ aggregates: excitation 470 nm; for maximum emission wavelength in the presence of Aβ aggregates: for DCM-OH-2-MT the LE peak
Sequence of Aβ42 oligomers and fibrils (P05067 672-713 limits assumed): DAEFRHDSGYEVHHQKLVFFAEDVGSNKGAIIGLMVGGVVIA

[3] = target: Aβ42 peptide (Homo sapiens, UniProt P05067); assay: In vitro Aβ42 aggregation monitoring; assay type: binding; settings: 25 μM peptide, 5 μM probe, 37 °C, 0-40 h
Sequence of Aβ42 peptide (P05067 672-713 limits assumed): as above

[4] = tested on: Aβ aggregates in 5xFAD mice; assay: Real-time in vivo NIR fluorescence imaging; parameters: species or system mouse; settings: 5 mg/kg
[5] = Viscosity sensitivity measurement; assay type: physicochemical; settings: 10 μM, ethylene glycol/glycerol mixtures
Summary of the method: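 Mixed until no layering, then fluorescence intensity recorded. log I plotted against log η and fitted by linear regression (log I = x log η + A). Slope x taken as sensitivity.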

[6] = pKa by UV-vis spectrophotometric titration; assay type: physicochemical; settings: pH 3-11, I = 0.1 M NaCl
Summary of the method: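 About 20 μM test compound in 0.1 M NaCl titrated with small aliquots of 0.2 M NaOH, from low to high pH (3–11). Run at room temperature under moist N2 flow until spectra stopped changing, giving about 30 UV-vis spectra per compound. Constants fitted with HypSpec. Largest pKa assigned to the phenol O-H.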

[7] = target: Aβ aggregates in 5xFAD mouse brain sections (Homo sapiens, UniProt P05067); assay: Histological staining of 5xFAD mouse brain sections, colocalization with ThS; settings: 9-month-old 5xFAD brain sections, 10 μM compound, 2.5 μM ThS
Sequence of Aβ aggregates in 5xFAD mouse brain sections (P05067 672-711 limits assumed): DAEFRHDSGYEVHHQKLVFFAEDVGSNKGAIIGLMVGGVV

[8] = tested on: human neuroblastoma (SH-SY5Y) cells; assay: Alamar Blue cytotoxicity, SH-SY5Y cells; assay type: cell-based; settings: 40 h treatment
Summary of the method: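 After seeding at 2.0 × 10⁴/well and 24 h growth, medium changed to MEM/F-12 (1:1)/N-2 for 1 h. Cells exposed 40 h to test compound at varying concentrations. Alamar Blue incubation 90 min at 37 °C, then fluorescence measured at 590 nm with 560 nm excitation.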

[9] = tested on: mouse neuroblastoma (N2A) cells; assay: Alamar Blue cytotoxicity, N2A cells; assay type: cell-based; settings: 40 h treatment
Summary of the method: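 Cells seeded at 2.0 × 10⁴/well and grown 24 h. Medium switched to DMEM/N-2 for 1 h, then test compound added at a range of concentrations for 40 h. Alamar Blue added and incubated 90 min at 37 °C. Fluorescence read at 590 nm (excitation 560 nm).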

Row | SMILES | stoichiometry of Cu(II)-ligand complexation in solution [1] | fluorescence turn-on effect with Aβ aggregates [2] | maximum emission wavelength in the presence of Aβ aggregates [2] | fluorescence response during Aβ42 aggregation [3] | pKa of the phenol O-H (largest pKa value) [6] | labeling pattern of Aβ aggregates on brain sections [7] | also measured
1 | CN1CCN(C)CCN(Cc2cc(/C=C/C3=CC(=C(C#N)C#N)c4ccccc4O3)cc(CN3CCN(C)CCN(C)CC3)c2O)CC1 [DCM-OH-1-DT] | mixture of 1:1 and 2:1 ligand-to-Cu complexes | fluorescence enhancement | ~ 650 nm | – | – | – | –
2 | CN1CCN(C)CCN(Cc2cc(/C=C/C3=CC(=C(C#N)C#N)c4ccccc4O3)ccc2O)CC1 [DCM-OH-1-MT] | mixture of 1:1 and 2:1 ligand-to-Cu complexes | fluorescence enhancement | ~ 650 nm | – | – | – | –
3 | CN1CCN(C)CCN(Cc2cc(/C=C/C=C/C3=CC(=C(C#N)C#N)c4ccccc4O3)cc(CN3CCN(C)CCN(C)CC3)c2O)CC1 [DCM-OH-2-DT] | only the 1:1 ligand-to-Cu complexes | – | about 730 nm | more significant fluorescence increases at the early stage | 9.35 | bind to the peripheral region of the Aβ aggregates | brain NIR fluorescence signal, AD mice vs WT mice ([4]; 7-month-old 5xFAD vs WT, 5-, 15-, 30-min post injection): significantly higher fluorescence signal in AD mice; time to maximum brain fluorescence signal after injection ([4]; jugular vein injection, 7-month-old mice): about 15 min; viscosity sensitivity (x value) [5]: lowest viscosity sensitivity
4 | CN1CCN(C)CCN(Cc2cc(/C=C/C=C/C3=CC(=C(C#N)C#N)c4ccccc4O3)ccc2O)CC1 [DCM-OH-2-MT] | – | – | 620 nm | – | – | bind to the peripheral region of the Aβ aggregates | second emission peak (ESIPT emission) in the presence of Aβ aggregates [2]: 730 nm
5 | N#CC(C#N)=C1C=C(/C=C/C=C/c2ccc(O)cc2)Oc2ccccc21 [DCM-OH-2] | – | significant fluorescence turn-on effect | 620 nm | more significant fluorescence increases at the early stage | 11.73 | binding to the identical core regions of the Aβ aggregates | cytotoxicity [8]: slightly more toxic than the others; cytotoxicity [9]: slightly more toxic than the others
6 | Cc1ccc2c(c1)sc(-c1ccc(N(C)C)cc1)[n+]2C [ThT, Thioflavin T, reference compound] | – | – | – | minimal fluorescence enhancement from 0–10 h | – | – | –
